High-throughput results: PubChem BioAssay, The Scripps Research Institute Molecular Screening Center
TDP2 absorb: TDP2 (human) inhibition, absorbance primary screen; 370,000 compounds, 0.34% hits; inhibition, % at 12.8 µM; recombinant TDP2, T5PNP hydrolysis, p-nitrophenol absorbance 415 nm; AID 720702;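 active = inhibition above the mean of all tested compounds plus 3 SD, set per campaign, cut at about 25% in these data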
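Test system: human TDP2 enzyme; Input: 120 nM TDP2 per well; Buffer or medium: Mg2+-containing Tris-HCl buffer, pH 7.5; Reagent: 5 mM T5PNP; Dosing: 12.8 µM single point, 1% DMSO; Incubation: reaction 2 h, 37 °C; Detection: p-Nitrophenol epi absorbance; Read-out: % inhibition relative to enzyme-containing and enzyme-free wells; Replicates: single well per compound.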
LEDGF integ inh: blocks HIV-1 LEDGF/p75-dependent DNA integration | TR-FRET IN-LEDGF/p75 DNA integration, Eu/Cy5 | inhibition, % at 3.7 µM | 370,000 compounds, 0.64% hits;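 active = inhibition above the screen-wide mean plus 3 SD, cut at about 13% in these data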;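 also: signal is the Cy5 over europium emission ratio at 671 and 618 nm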
MBD2 DNA inh: inhibitors of human MBD2 binding to methylated oligonucleotide | Q9UBB5 | inhibition, % at 4.4 µM | TR-FRET | 370,000 compounds, 0.31% hits; in the data active = inhibition above about 13%
UHRF1 binding: human UHRF1 methylated DNA binding inhibitors; Q96T88; 370,000 compounds, 0.75% hits; inhibition, % at 4.4 µM; UHRF1 binding to methylated oligo, TR-FRET; in the data active = inhibition above about 21%;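 also: UHRF1 SRA domain binding a hemimethylated CpG hairpin DNA probe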
Target sequence (Q96T88 whole entry, looked up, the tested form may be a part): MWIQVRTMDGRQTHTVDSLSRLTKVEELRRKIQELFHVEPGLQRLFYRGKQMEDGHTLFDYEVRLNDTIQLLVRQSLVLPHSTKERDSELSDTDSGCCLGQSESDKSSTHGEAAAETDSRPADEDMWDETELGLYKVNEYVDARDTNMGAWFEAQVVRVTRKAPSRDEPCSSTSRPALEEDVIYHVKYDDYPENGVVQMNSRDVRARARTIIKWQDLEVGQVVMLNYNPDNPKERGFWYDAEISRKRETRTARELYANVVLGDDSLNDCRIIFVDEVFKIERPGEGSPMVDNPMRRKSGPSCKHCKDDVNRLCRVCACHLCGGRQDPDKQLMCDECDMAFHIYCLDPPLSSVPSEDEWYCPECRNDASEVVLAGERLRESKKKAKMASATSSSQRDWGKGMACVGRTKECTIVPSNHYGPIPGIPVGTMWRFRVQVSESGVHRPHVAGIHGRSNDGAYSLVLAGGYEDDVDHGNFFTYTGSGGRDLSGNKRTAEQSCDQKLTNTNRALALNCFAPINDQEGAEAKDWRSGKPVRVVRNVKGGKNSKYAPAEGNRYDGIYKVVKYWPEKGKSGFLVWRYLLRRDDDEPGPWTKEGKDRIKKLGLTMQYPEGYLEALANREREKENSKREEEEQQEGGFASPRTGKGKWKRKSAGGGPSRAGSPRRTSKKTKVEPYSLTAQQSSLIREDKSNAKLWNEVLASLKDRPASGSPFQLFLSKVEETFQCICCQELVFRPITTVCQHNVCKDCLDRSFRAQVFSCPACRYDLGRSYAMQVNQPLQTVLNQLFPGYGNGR
UHRF1 ctr MBD2: counter-screen for MBD2 inhibitors: human UHRF1 methylated DNA binding inhibitors; inhibition, % at 4.4 µM; shares compounds with MBD2 DNA inh; AID 720530; 1,000 compounds, 25% hits; UHRF1 binding to methylated oligonucleotide, TR-FRET; in the data active = inhibition above about 21%;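 also: UHRF1 SRA domain binding a labeled hemimethylated CpG hairpin DNA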
MBD2 confirm: confirmation of human MBD2-DBD methylated oligonucleotide binding inhibitors; inhibition, % at 4.4 µM; 1,000 compounds, 26% hits; TR-FRET MBD2-DBD binding to methylated oligonucleotide; shares compounds with MBD2 DNA inh
TDP2 confirm: human TDP2 inhibition, confirmation; 1,100 compounds, 22% hits; inhibition, % at 12.8 µM; recombinant human TDP2, absorbance read-out; AID 743263; shares compounds with TDP2 absorb; in the data active = inhibition above about 25%
IN multimer act: activates HIV-1 integrase multimerization in LEDGF counter-screen; shares compounds with LEDGF integ inh; TR-FRET HIV-1 integrase multimerization, biochemical; activation, % at 7.7 µM; 2,000 compounds, 17% hits; AID 1053131; in the data active = activation above about 8.9%
TRFRET interf: optically interferes with TR-FRET readout in LEDGF counter-screen; shares compounds with LEDGF integ inh; TR-FRET optical interference counterscreen, HIV-1 IN multimerization; inhibition, % at 7.7 µM; 2,000 tested, under 10 active;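 active = inhibition above the mean over all tested compounds plus 3 SD, which no compound reached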
LEDGF integ conf: confirmation of HIV-1 LEDGF/p75-dependent integration inhibitors; inhibition, % at 3.7 µM; TR-FRET LEDGF/p75-dependent HIV-1 integration, biochemical; AID 1053136; shares compounds with LEDGF integ inh; 2,000 compounds, 36% hits
Hits are given with their value; - = inactive; . = no result shown. This is a sample that favours compounds with a hit; in the whole collection about 1.6% have one here. Rule as the data show it, unless noted: active = inhibition above about 14%; inactive = the rest.

SMILES | TDP2 absorb | LEDGF integ inh | MBD2 DNA inh | UHRF1 binding | UHRF1 ctr MBD2 | MBD2 confirm | TDP2 confirm | IN multimer act | TRFRET interf | LEDGF integ conf
COc1ccc(OC)c(N2C(=O)NC(=O)/C(=C\c3ccc([N+](=O)[O-])s3)C2=O)c1 | 28 | - | - | - | . | . | - | . | . | .
CN(C)[C@@H]1C(=O)C(C(N)=O)=C(O)[C@@]2(O)C(=O)C3=C(O)c4c(O)cccc4[C@@](C)(O)C3[C@H](O)C12 (stereo not given in full) | - | 42 | 19 | 62 | - | - | . | 15 | - | 25
Cc1cc(OCC(=O)NCc2ccncc2)c2c3c(c(=O)oc2c1)CCC3 | 26 | - | - | - | . | . | - | . | . | .
C[C@H]1CNCCN1c1ccc(N2CC[C@H](O)C2)c(C#N)c1 | - | - | - | - | . | . | . | . | . | .
O=C1NC(=O)C(=Cc2ccccc2[N+](=O)[O-])C(=O)N1 | - | - | - | - | . | . | . | . | . | .
Cc1ccc(N2C(=O)NC(=O)/C(=C/c3ccoc3)C2=O)cc1 | - | 30 | 33 | 63 | 86 | 54 | . | 9.2 | - | 57
CCN1CCN(c2ccc(N)cc2)CC1 | 32 | - | - | - | . | . | - | . | . | .
NCC(O)c1cc(O)c(O)cc1F (stereo not given) | - | 49 | 14 | 27 | - | - | . | 12 | - | -
CCCCN1C(=O)/C(=C/C=C/c2ccco2)C(=O)NC1=S | - | 56 | 29 | 83 | 48 | 19 | . | - | - | 74
C[n+]1c(-c2ccccc2)c2cc(N)ccc2c2ccc(N)cc21 | 58 | 41 | 55 | 62 | 77 | 86 | - | - | - | 64
Cc1ccc(N2C(=O)NC(=O)/C(=C/c3cnn(-c4ccc(C)cc4)c3)C2=O)cc1 | - | - | - | - | . | . | . | . | . | .
c1ccc(Cc2cnc(N3CCNCC3)nc2)cc1 | - | - | - | - | . | . | . | . | . | .
CN1C(=O)NC(=O)/C(=C/c2ccc([N+](=O)[O-])s2)C1=O | 25 | - | - | - | . | . | - | . | . | .
Nc1c(C(=O)OCc2ccccc2)c2nc3ccccc3nc2n1Cc1cccs1 | 25 | - | - | - | . | . | - | . | . | .
COc1ccc(Cc2cn(C)c(N)n2)cc1 | - | - | - | - | . | . | . | . | . | .
O=C(NCCN1CCC2(CC1)C(=O)NCN2c1ccccc1)c1cccc(F)c1 | - | - | - | - | . | . | . | . | . | .
N/C(=N\N=C/c1ccc(-c2ccc(O)c(C(=O)O)c2)o1)N[N+](=O)[O-] | 28 | 30 | 48 | 82 | 55 | 18 | - | 35 | - | 25
CCOC(=O)CC[C@@H]1CC[C@]2(CCCN(Cc3ccccn3)C2)O1 | - | - | - | - | . | . | . | . | . | .
O=C1C2CC=CCC2C(=O)N1SC(Cl)(Cl)Cl (stereo not given) | - | - | - | - | . | . | . | . | . | .
CCCCN1C(=O)/C(=C\c2ccco2)C(=O)N(CCc2ccccc2)C1=O | - | - | - | - | . | . | . | . | . | .
O=C1NC(=O)N(c2ccccc2)C(=O)/C1=C\c1ccc([N+](=O)[O-])s1 | - | - | - | - | . | . | . | . | . | .
CCC(C)OC(=O)c1c(N)n(Cc2cccs2)c2nc3ccccc3nc12 (stereo not given) | - | - | - | - | . | . | . | . | . | .
O=C(O)C(Br)Br | - | - | - | - | . | . | . | . | . | .
C=CCN1C[C@H](C)N(C(c2ccc(C(=O)N(CC)CC)cc2)c2cccc(OC)c2)CC1C (stereo not given in full) | - | - | - | - | . | . | . | . | . | .
